Reference: ChEMBL document CHEMBL4138217, “Discovery of a novel series of α-terpineol derivatives as promising anti-asthmatic agents: Their design, synthesis, and biological evaluation” (2018)

These compounds were tested on Rattus norvegicus (assay: Anti-asthmatic activity in ovalbumin-induced asthmatic Sprague-Dawley rat model assessed as IL-17 levels in serum at 0.5 mg/kg, po co-administered with OVA from day 15 to 21 of experiment period (reference value: 16.85 +/- 1.13 pg/ml)). Conditions: not given.

| SMILES | Activity [pg/mL] |
| --- | --- |
| CC(=O)OCC(=O)[C@@]1(O)[C@H](C)C[C@H]2[C@@H]3CCC4=CC(=O)C=C[C@]4(C)[C@@]3(F)[C@@H](O)C[C@@]21C [DEXAMETHASONE ACETATE] | 16.06 |

What follows are compounds tested on Smooth muscle of trachea (assay: Anti-asthmatic activity in guinea pig tracheal smooth muscle ring assessed as reduction in acetylcholine-induced muscle contractions by measuring muscle relaxation at 1.25 mmol/l after 60 mins (reference value: 13.59 +/- 9.14%)). Conditions: not given.
Type: functional, Cavia porcellus
Design: scale not given: the % may be the effect or the level left
Summary of the method: (§1)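 Guinea pig tracheal rings were held in Krebs-Henseleit at 36.5±0.5°C under 95% O2/5% CO2, at 1.0 g resting tension with 60-min equilibration. Isometric tension was recorded after acetylcholine-induced contraction. The read-out was percentage change in smooth muscle tension with compound, as means±S.D (n=10).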

| SMILES | Activity [%] |
| --- | --- |
| CC1=CCC(C(C)(C)OC(=O)C(C)(C)C)CC1 (stereo not given) | 28.02 |
| CCCC(=O)OC(C)(C)C1CC=C(C)CC1 (stereo not given) | 25.47 |
| CC(=O)OC(C)(C)C1CC=C(C)CC1 (stereo not given) | 47.72 |
| CC1=CCC(C(C)(C)OC(=O)C(C)C)CC1 (stereo not given) | 22.79 |
| CCC(=O)OC(C)(C)C1CC=C(C)CC1 (stereo not given) | 23.22 |
| CC1=CCC(C(C)(C)OC=O)CC1 (stereo not given) | 21.57 |
| CC1=CCC(C(C)(C)OC(=O)CSCC(O)CO)CC1 (stereo not given) | 65.29 |

The compounds below were run on Rattus norvegicus (assay: Anti-asthmatic activity in ovalbumin-induced asthmatic Sprague-Dawley rat model assessed as improvement in lung function by measuring dynamic compliance of the airway at 1.6 g/kg, po co-administered with OVA from day 15 to 21 of experiment period (reference value: 0.46 +/- 0.17)). Conditions: not given.
Type: functional

| SMILES | Activity |
| --- | --- |
| CC1=CCC(C(C)(C)OC(=O)CN(C)CCO)CC1 (stereo not given) | 0.84 |
| CC1=CCC(C(C)(C)OC(=O)CSCCO)CC1 (stereo not given) | 0.88 |

These compounds were tested on Rattus norvegicus (assay: Anti-asthmatic activity in ovalbumin-induced asthmatic Sprague-Dawley rat model assessed as improvement in lung function by measuring airway resistance at 1 g/kg, po co-administered with OVA from day 15 to 21 of experiment period (reference value: 67.33 +/- 10.54)). Conditions: not given.
Type: functional

| SMILES | Activity |
| --- | --- |
| CC1=CCC(C(C)(C)O)CC1 (stereo not given) | 60.57 |

Each compound was assayed on Rattus norvegicus (assay: Anti-asthmatic activity in ovalbumin-induced asthmatic Sprague-Dawley rat model assessed as improvement in lung function by measuring dynamic compliance of the airway at 0.5 mg/kg, po co-administered with OVA from day 15 to 21 of experiment period (reference value: 0.46 +/- 0.17)). Conditions: not given.

| SMILES | Activity |
| --- | --- |
| CC(=O)OCC(=O)[C@@]1(O)[C@H](C)C[C@H]2[C@@H]3CCC4=CC(=O)C=C[C@]4(C)[C@@]3(F)[C@@H](O)C[C@@]21C [DEXAMETHASONE ACETATE] | 0.66 |

What follows are compounds tested on Rattus norvegicus (assay: Anti-asthmatic activity in ovalbumin-induced asthmatic Sprague-Dawley rat model assessed as improvement in lung function by measuring airway resistance at 1.6 g/kg, po co-administered with OVA from day 15 to 21 of experiment period (reference value: 67.33 +/- 10.54)). Conditions: not given.
Type: functional

| SMILES | Activity |
| --- | --- |
| CC1=CCC(C(C)(C)OC(=O)CN(C)CCO)CC1 (stereo not given) | 51.69 |
| CC1=CCC(C(C)(C)OC(=O)CSCCO)CC1 (stereo not given) | 41.69 |

These compounds were tested on Rattus norvegicus (assay: Anti-asthmatic activity in ovalbumin-induced asthmatic Sprague-Dawley rat model assessed as IL-17 levels in serum at 1.6 g/kg, po co-administered with OVA from day 15 to 21 of experiment period (reference value: 16.85 +/- 1.13 pg/ml)). Conditions: not given.
Type: functional

| SMILES | Activity [pg/mL] |
| --- | --- |
| CC1=CCC(C(C)(C)OC(=O)CN(C)CCO)CC1 (stereo not given) | 16.35 |
| CC1=CCC(C(C)(C)OC(=O)CSCCO)CC1 (stereo not given) | 15.09 |

Each compound was assayed on Rattus norvegicus (assay: Anti-asthmatic activity in ovalbumin-induced asthmatic Sprague-Dawley rat model assessed as improvement in lung function by measuring dynamic compliance of the airway at 1 g/kg, po co-administered with OVA from day 15 to 21 of experiment period (reference value: 0.46 +/- 0.17)). Conditions: not given.
Type: functional

| SMILES | Activity |
| --- | --- |
| CC1=CCC(C(C)(C)O)CC1 (stereo not given) | 0.53 |

These compounds were tested against Adrenergic receptor beta (Rattus norvegicus) (UniProt P18090+P10608+P26255) (assay: Agonist activity at beta-adrenergic receptor in rat airway smooth muscle cells assessed as reduction in acetylcholine-induced muscle contractions by measuring cAMP levels after 18 hrs post acetylcholine stimulation by ELISA (reference value: 8.402 +/- 0.041 nmol/l)). Conditions: not given.
Type: functional
Summary of the method: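 Rat airway smooth muscle cells (passages 4–6) were seeded at 5×10^4/mL and grown for 48 h. They were stimulated with acetylcholine 0.33 mmol/L for 4 h, then exposed to compound for 18 h. Cells were trypsinized (0.25%, 2 min) and sonicated, and cAMP in the supernatant was measured by ELISA.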

| Activity [nmol/L] | SMILES |
| --- | --- |
| 8.94 | CC1=CCC(C(C)(C)OC(=O)CN(CCO)CCO)CC1 (stereo not given) |
| 9.01 | CC1=CCC(C(C)(C)OC(=O)CN(C)CCO)CC1 (stereo not given) |
| 8.81 | CC1=CCC(C(C)(C)OC(=O)CN2CCOCC2)CC1 (stereo not given) |
| 8.82 | CC1=CCC(C(C)(C)OC(=O)CSCCO)CC1 (stereo not given) |
| 8.98 | CC1=CCC(C(C)(C)OC(=O)CN2CCC(O)CC2)CC1 (stereo not given) |
| 8.76 | CC1=CCC(C(C)(C)OC(=O)CSCC(O)CO)CC1 (stereo not given) |
| 9.53 | CCN(CC)CC(=O)OC(C)(C)C1CC=C(C)CC1 (stereo not given) |
| 8.51 | CC1=CCC(C(C)(C)O)CC1 (stereo not given) |

| SMILES | Activity [nmol/L] |
| --- | --- |
| Cn1c(=O)c2[nH]cnc2n(C)c1=O | 8.6 |

What follows are compounds tested on Smooth muscle of trachea (assay: Anti-asthmatic activity in guinea pig tracheal smooth muscle ring assessed as reduction in acetylcholine-induced muscle contractions after 60 mins). Conditions: Cavia porcellus.
Type: functional, tissue-based
Summary of the method: as §1

| SMILES | Activity |
| --- | --- |
| Cn1c(=O)c2[nH]cnc2n(C)c1=O | Dose-dependent effect |
| CC1=CCC(C(C)(C)OC(=O)CN(CCO)CCO)CC1 (stereo not given) | Dose-dependent effect |
| CC1=CCC(C(C)(C)OC(=O)CN(C)CCO)CC1 (stereo not given) | Dose-dependent effect |
| CC1=CCC(C(C)(C)OC(=O)C(C)(C)C)CC1 (stereo not given) | Dose-dependent effect |
| CCCC(=O)OC(C)(C)C1CC=C(C)CC1 (stereo not given) | Dose-dependent effect |
| CC1=CCC(C(C)(C)OC(=O)CN2CCOCC2)CC1 (stereo not given) | Dose-dependent effect |
| CC(=O)OC(C)(C)C1CC=C(C)CC1 (stereo not given) | Dose-dependent effect |
| CC1CCC(C(C)(C)O)CC1 (stereo not given) | Dose-dependent effect |
| CC1=CCC(C(C)(C)OC(=O)CSCCO)CC1 (stereo not given) | Dose-dependent effect |
| CC1=CCC(C(C)(C)OC(=O)CN2CCC(O)CC2)CC1 (stereo not given) | Dose-dependent effect |
| CC1=CCC(C(C)(C)OC(=O)CN2CCCCC2)CC1 (stereo not given) | Dose-dependent effect |
| CC1=CCC(C(C)(C)OC(=O)C(C)C)CC1 (stereo not given) | Dose-dependent effect |
| CCCCCCCCCCCCCCCCCC(=O)OC(C)(C)C1CC=C(C)CC1 (stereo not given) | Dose-dependent effect |
| CCC(=O)OC(C)(C)C1CC=C(C)CC1 (stereo not given) | Dose-dependent effect |
| CCCCCCCCCCCCCC(=O)OC(C)(C)C1CC=C(C)CC1 (stereo not given) | Dose-dependent effect |
| CC1=CCC(C(C)(C)OC=O)CC1 (stereo not given) | Dose-dependent effect |
| CC1=CCC(C(C)(C)OC(=O)CSCC(O)CO)CC1 (stereo not given) | Dose-dependent effect |
| CCN(CC)CC(=O)OC(C)(C)C1CC=C(C)CC1 (stereo not given) | Dose-dependent effect |
| CC1=CCC(C(C)(C)OC(=O)CO[N+](=O)[O-])CC1 (stereo not given) | Dose-dependent effect |
| CC1=CCC(C(C)(C)O)CC1 (stereo not given) | Dose-dependent effect |
| CC1=CCC(C(C)(C)OC(=O)CN2CCC(=O)CC2)CC1 (stereo not given) | Dose-dependent effect |

The compounds below were run on Rattus norvegicus (assay: Anti-asthmatic activity in ovalbumin-induced asthmatic Sprague-Dawley rat model assessed as IL-17 levels in serum at 1 g/kg, po co-administered with OVA from day 15 to 21 of experiment period (reference value: 16.85 +/- 1.13 pg/ml)). Conditions: not given.
Type: functional

| SMILES | Activity [pg/mL] |
| --- | --- |
| CC1=CCC(C(C)(C)O)CC1 (stereo not given) | 16.19 |

Each compound was assayed on Rattus norvegicus (assay: Anti-asthmatic activity in ovalbumin-induced asthmatic Sprague-Dawley rat model assessed as improvement in lung function by measuring airway resistance at 0.5 mg/kg, po co-administered with OVA from day 15 to 21 of experiment period (reference value: 67.33 +/- 10.54)). Conditions: not given.

| SMILES | Activity |
| --- | --- |
| CC(=O)OCC(=O)[C@@]1(O)[C@H](C)C[C@H]2[C@@H]3CCC4=CC(=O)C=C[C@]4(C)[C@@]3(F)[C@@H](O)C[C@@]21C [DEXAMETHASONE ACETATE] | 41.51 |

What follows are compounds tested on Rattus norvegicus (assay: Anti-asthmatic activity in ovalbumin-induced asthmatic Sprague-Dawley rat model assessed as IL-14 levels in serum at 1 g/kg, po co-administered with OVA from day 15 to 21 of experiment period (reference value: 16.04 +/- 1.41 pg/ml)). Conditions: not given.
Type: functional

| SMILES | Activity [pg/mL] |
| --- | --- |
| CC1=CCC(C(C)(C)O)CC1 (stereo not given) | 15.5 |

These compounds were tested on Smooth muscle of trachea (assay: Anti-asthmatic activity in guinea pig tracheal smooth muscle ring assessed as reduction in acetylcholine-induced muscle contractions by measuring muscle relaxation at 0.75 mmol/l after 60 mins (reference value: 7.73 +/- 4.81%)). Conditions: not given.
Type: functional, Cavia porcellus
Design: scale not given: the % may be the effect or the level left
Summary of the method: as §1

| SMILES | Activity [%] |
| --- | --- |
| CC1=CCC(C(C)(C)OC(=O)C(C)(C)C)CC1 (stereo not given) | 25.49 |
| CCCC(=O)OC(C)(C)C1CC=C(C)CC1 (stereo not given) | 21.2 |
| CC(=O)OC(C)(C)C1CC=C(C)CC1 (stereo not given) | 34.35 |
| CC1=CCC(C(C)(C)OC(=O)C(C)C)CC1 (stereo not given) | 19.88 |
| CCC(=O)OC(C)(C)C1CC=C(C)CC1 (stereo not given) | 18.18 |
| CC1=CCC(C(C)(C)OC=O)CC1 (stereo not given) | 14.62 |
| CC1=CCC(C(C)(C)OC(=O)CSCC(O)CO)CC1 (stereo not given) | 34.84 |

The compounds below were run on Rattus norvegicus (assay: Anti-asthmatic activity in ovalbumin-induced asthmatic Sprague-Dawley rat model assessed as IL-14 levels in serum at 1.6 g/kg, po co-administered with OVA from day 15 to 21 of experiment period (reference value: 16.04 +/- 1.41 pg/ml)). Conditions: not given.
Type: functional

| SMILES | Activity [pg/mL] |
| --- | --- |
| CC1=CCC(C(C)(C)OC(=O)CN(C)CCO)CC1 (stereo not given) | 15.66 |
| CC1=CCC(C(C)(C)OC(=O)CSCCO)CC1 (stereo not given) | 14 |

The compounds below were run on Rattus norvegicus (assay: Anti-asthmatic activity in ovalbumin-induced asthmatic Sprague-Dawley rat model assessed as IL-14 levels in serum at 0.5 mg/kg, po co-administered with OVA from day 15 to 21 of experiment period (reference value: 16.04 +/- 1.41 pg/ml)). Conditions: not given.

| SMILES | Activity [pg/mL] |
| --- | --- |
| CC(=O)OCC(=O)[C@@]1(O)[C@H](C)C[C@H]2[C@@H]3CCC4=CC(=O)C=C[C@]4(C)[C@@]3(F)[C@@H](O)C[C@@]21C [DEXAMETHASONE ACETATE] | 14.31 |
